Measured values taken from publication PMC4465239 (Journal of autoimmunity, 2013).
Where two headings read alike, the source gives them in different places. Where no end group is shown, it is not given here. fluorescein = fluorescein label at the C-terminus

B1: IL-2: recombinant mouse IL-2 (protein, UniProt P04351 21-169, looked up)
Interleukin-2: APTSSSTSSSTAEAQQQQQQQQQQQQHLEQLLMDLQELLSRMENYRNLKLPRMLTFKFYLPKQATELKDLQCLEDELGPLRHVLDLTQSKSFQLEDAENFISNIRVTVVKLKGSDNTFECQFDDESATVVDFLRRWIAFCQSIISTSPQ
B2: BDC-2.5 mimotope peptide … (peptide)
peptide: AHHPIWARMDA-fluorescein
B3: YPDV MHC variant peptide … (peptide)
peptide: AHYPIPADMDV-fluorescein

Legend:
I-A^g7 = assay: Half life of peptide:MHC interaction; type: binding, mouse; details: HPSEC, 37°C
Outline: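 I-Ag7 monomer (1 µM) was loaded with 10 µM C-terminally fluoresceinated peptide for 24–72h at 37°C in 100mM citrate phosphate pH 5, 0.2% NP-40, 0.02% azide, 10mM EDTA and protease inhibitors. Free peptide was removed on a BSA-blocked G-50 spin column, and 2mM unlabelled competitor peptide was added. Samples dissociated at 37°C, were resolved by size-exclusion HPLC with fluorescence detection, and t½ = ln2/decay slope.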

BDC-2.5 T cells [1] = assay: Proliferation of anergized cells with or without exogenous IL-2; type: cell-based, mouse; details: for proliferation on mimotope rechallenge with IL-2: with 3.5ng/well recombinant IL-2, mimotope+IL-2 vs. variant+IL-2 p=0.001; for proliferation on mimotope rechallenge without IL-2: without exogenous IL-2, mimotope vs. variant p=0.05
Outline: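 Anergy was induced as follows: 14 d with 1µM mimotope, then 14 d with 1µM mimotope or 10µM variant plus irradiated APC. Cells were rechallenged with irradiated syngeneic splenocytes and graded mimotope, with or without 3.5ng/well recombinant mouse IL-2, for 48h at 37°C. [3H]thymidine (0.4µCi/well) was added for a further 18h. Stimulation index = stimulated CPM/unstimulated CPM. One-way ANOVA with Bonferroni post test.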

BDC-2.5 T cells [2] = type: cell-based, mouse
Outline: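 BDC-2.5 splenocytes were primed 14 d with 1µM mimotope, Ficoll-purified, then restimulated 14 d with irradiated (3000 rad) syngeneic splenocytes plus 1µM mimotope or 10µM variant. They were then challenged with graded mimotope and irradiated splenocytes at 37°C. After 48h, 0.4µCi/well [3H]thymidine was added and incorporation counted 18h later. Four independent experiments in duplicate; mean ± SEM; Student's t test.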

[3] = biological target: I-A^g7 monomer (class II MHC of the NOD mouse) (mouse (NOD)); assay: SEC

Molecule | stability of complex with I-A^g7 (I-A^g7) | proliferation on mimotope rechallenge with IL-2 (BDC-2.5 T cells [1]) | proliferation on mimotope rechallenge without IL-2 (BDC-2.5 T cells [1]) | half life of the peptide:MHC complex [3] | also measured
AHHPIWARMDA [mimotope, reference compound] | extremely stable complex | maintained a normal dose response to agonist stimulation | typical proliferation profile | – | background proliferation with IL-2, no peptide rechallenge (BDC-2.5 T cells [1]; cells not stimulated with peptide, plus 3.5ng/well recombinant IL-2): increased background proliferation
AHYPIPADMDV [YPDV] | much less stable complex | did not exhibit proliferation above background | little proliferation above background | – | induction of anergy (BDC-2.5 T cells [2]): sufficient to induce an anergic phenotype; induction of anergy (BDC-2.5 T cells [2]; listed as MHC variant peptide): can induce anergy in BDC-2.5 T cells
B1 | – | – | – | – | rescue of proliferation of anergized T cells by IL-2 (BDC-2.5 T cells [1]; exogenous recombinant IL-2, 3.5ng/well): does not rescue proliferation of anergized T cells
B2 | – | – | – | > 36 h | –
B3 | – | – | – | 4 h | –
